{
  "source": "ChEMBL document CHEMBL2177098",
  "about": "“Synthesis and evaluation of novel ¹⁸F labeled 2-pyridinylbenzoxazole and 2-pyridinylbenzothiazole derivatives as ligands for positron emission tomography (PET) imaging of β-amyloid plaques” (J Med Chem, 2012)",
  "key": {"Mus musculus [1]": {"species_on_record": "Mus musculus", "assay": "Binding affinity to amyloid beta plaques in transgenic C57BL6 mouse cortex expressing APP Swedish mutant/PSEN1 at 370 KBq/100 ul after 1 hr by autoradiographic analysis", "details": "tested as the 18F-labelled form", "outline": "(§1)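 Paraffin brain sections from 12-month-old Tg mice (C57BL6, APPswe/PSEN1) and age-matched controls, deparaffinized through xylene and graded ethanol, then PBS (0.2 M, pH 7.4) 30 min. Incubated with 18F tracer (370 KBq per 100 μL) 1 h at room temperature, washed in 40% EtOH, rinsed in water, then phosphor plate exposure 2 h. The same sections were afterwards stained with 0.125% thioflavin S in 10% EtOH for 3 min and washed in 40% EtOH.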"}, "Mus musculus [2]": {"species_on_record": "Mus musculus", "assay": "Binding affinity to amyloid beta plaques in transgenic C57BL6 mouse hippocampus expressing APP Swedish mutant/PSEN1 at 370 KBq/100 ul after 1 hr by thioflavinS-staining method", "format": "tissue-based", "details": "tested as the 18F-labelled form", "outline": "as §1"}, "[3]": {"assay": "Displacement of [125I]-IMPY from amyloid beta (1 to 42) fibrils after 2 hrs by gamma-counting analysis", "outline": "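Competition binding with aggregated Aβ1-42 fibrils and [125I]IMPY (60000−100000 cpm/100 μL) in 0.05% BSA (1 mL total); inhibitors 10⁻⁴−10^−8.5 M in ethanol. Incubated 37 °C for 2 h, then GF/B vacuum filtration with PBS (0.02 M, pH 7.4) washes and γ counting. Three repeats; IC50 converted to Ki by Cheng−Prusoff.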"}, "Mus musculus [4]": {"species_on_record": "Mus musculus", "assay": "Binding affinity to amyloid beta plaques in transgenic C57BL6 mouse hippocampus expressing APP Swedish mutant/PSEN1 at 370 KBq/100 ul after 1 hr by autoradiographic analysis", "format": "tissue-based", "details": "tested as the 18F-labelled form", "outline": "as §1"}, "Mus musculus [5]": {"species_on_record": "Mus musculus", "assay": "Binding affinity to amyloid beta plaques in transgenic C57BL6 mouse cortex expressing APP Swedish mutant/PSEN1 at 370 KBq/100 ul after 1 hr by thioflavinS-staining method", "details": "tested as the 18F-labelled form", "outline": "as §1"}, "[6]": {"biological_target": "Amyloid-beta precursor protein (Homo sapiens) (UniProt P05067)", "sequence (P05067 whole entry)": "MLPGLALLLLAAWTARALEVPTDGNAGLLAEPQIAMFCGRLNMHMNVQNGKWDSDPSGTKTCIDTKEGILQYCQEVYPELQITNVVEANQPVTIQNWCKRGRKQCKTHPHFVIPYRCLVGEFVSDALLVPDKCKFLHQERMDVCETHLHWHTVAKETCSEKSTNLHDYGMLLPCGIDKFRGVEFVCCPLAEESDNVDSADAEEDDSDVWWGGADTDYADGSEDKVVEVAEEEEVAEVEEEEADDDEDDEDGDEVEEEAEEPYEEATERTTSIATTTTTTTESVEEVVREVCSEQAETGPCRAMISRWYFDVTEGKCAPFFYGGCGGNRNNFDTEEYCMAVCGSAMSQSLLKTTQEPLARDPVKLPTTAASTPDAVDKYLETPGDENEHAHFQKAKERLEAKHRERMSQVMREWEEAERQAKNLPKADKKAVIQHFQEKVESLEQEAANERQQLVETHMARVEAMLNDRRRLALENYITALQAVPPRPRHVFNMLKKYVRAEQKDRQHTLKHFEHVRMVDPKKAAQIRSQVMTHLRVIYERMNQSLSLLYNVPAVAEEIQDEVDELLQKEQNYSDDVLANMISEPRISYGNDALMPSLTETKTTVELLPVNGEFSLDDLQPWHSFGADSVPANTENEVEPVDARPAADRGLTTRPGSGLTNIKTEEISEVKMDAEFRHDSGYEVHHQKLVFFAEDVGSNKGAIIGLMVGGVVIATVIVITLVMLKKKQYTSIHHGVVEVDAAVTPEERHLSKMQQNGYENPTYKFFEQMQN", "assay": "Binding affinity to amyloid beta plaques in Alzheimer patient brain at 370 KBq/100 ul after 1 hr by autoradiographic analysis", "details": "tested as the 18F-labelled form"}},
  "note": "pKi: −log10 of the molar value. Calls of active or inactive are those of the source. The rule behind the calls is not given here.",
  "data": [
    {"smiles": "CNc1ccc(-c2nc3ccc(OCCOCCOCCF)cc3s2)cn1", "values": [
      {"measurement": "Activity", "setting": "Mus musculus [1]", "value": "Active"},
      {"measurement": "Activity", "setting": "Mus musculus [2]", "value": "Active"},
      {"measurement": "pKi", "setting": "[3]", "value": 8.03},
      {"measurement": "Activity", "setting": "Mus musculus [4]", "value": "Active"},
      {"measurement": "Activity", "setting": "Mus musculus [5]", "value": "Active"},
      {"measurement": "Activity", "setting": "[6]", "value": "Active"}
    ]}
  ]
}
